This note sets out measurements from ChEMBL document CHEMBL1148541, “Biological evaluation of 1-alkyl-3-phenylthioureas as orally active HDL-elevating agents” (Bioorg Med Chem Lett, 2006).

Holding throughout (assay type): functional
In experiment [1] the test system is Rattus norvegicus. The experiment in a line: Increase of HDL level in cholesterol-fed male rats by ultracentrifugation method at 70 mg/kg/day relative to control. The essentials: (§1)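 Cholesterol-fed male Sprague–Dawley rats, six per group, given drug in the diet ad libitum for 8 days. Serum lipoproteins separated by classical ultracentrifugation and HDL cholesterol measured by an enzymatic colorimetric method. Expressed as % change versus untreated controls, with significance set at p < 0.05.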

Experiment [2] deals with Rattus norvegicus. The experiment in a line: Weight gain in cholesterol-fed male rats at 70 mg/kg/day relative to control. The essentials:
(§2)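 Groups of six male Sprague–Dawley rats on a cholesterol diet received the compound in the diet, ad libitum, over 8 days. Body weight gain is reported as % change relative to untreated controls.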

Experiment [3] relates to Rattus norvegicus. As to the kind of experiment: Increase of total cholesterol level in cholesterol-fed male rats at 70 mg/kg/day relative to control. The essentials: (§3)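 Dietary (ad libitum) dosing of groups of six male Sprague–Dawley rats on a cholesterol diet for 8 days. Serum total cholesterol was quantitated enzymatically by a colorimetric method and expressed as % change relative to untreated controls, with significance at p < 0.05.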

For experiment [4], the system named is Rattus norvegicus. As to the kind of experiment: Increase of HDL level in cholesterol-fed male rats by FPLC method at 70 mg/kg/day relative to control. The essentials:
(§4)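 Groups of six male Sprague–Dawley rats on a cholesterol diet received drug in the diet, ad libitum, for 8 days. Serum lipoproteins separated by FPLC, adapted for robotic automation, and cholesterol quantitated enzymatically by colorimetry. HDL given as % change versus untreated controls, with significance set at p < 0.05.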

Experiment [5] has as its system Rattus norvegicus. As to the kind of experiment: Increase of Apolipoprotein A-I level in cholesterol-fed male rats at 70 mg/kg/day relative to control. The essentials:
(§5)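 Drug mixed into diet, fed ad libitum for 8 days to groups of six male Sprague–Dawley rats on a cholesterol diet. Serum Apo A-I measured by SDS–polyacrylamide gel electrophoresis or by rat competition ELISA. Reported as % change versus untreated controls, with significance set at p < 0.05.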

Experiment [6] deals with Rattus norvegicus. The experiment in a line: Triglyceride level in cholesterol-fed male rats at 70 mg/kg/day relative to control. The essentials:
(§6)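 Male Sprague–Dawley rats on a cholesterol diet, in groups of six, received the compound in the diet ad libitum for 8 days. Serum triglycerides are expressed as % change relative to untreated controls, with significance at p < 0.05 versus controls.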

Experiment [7] concerns Rattus norvegicus. The experiment in a line: Increase of HDL level in cholesterol-fed male rats by ultracentrifugation method at 78 mg/kg/day relative to control. The essentials: (§7)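 Compound given in the diet, ad libitum, to groups of six male Sprague–Dawley rats on a cholesterol diet for 8 days. Serum lipoproteins were separated by classical ultracentrifugation, and HDL cholesterol was quantitated by an enzymatic colorimetric method. Results are reported as % change relative to untreated controls, with significance at p < 0.05 versus controls.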

The subject of experiment [8] is Rattus norvegicus. As to the kind of experiment: Weight gain in cholesterol-fed male rats at 78 mg/kg/day relative to control. The essentials: as §2
Experiment [9] concerns Rattus norvegicus. As to the kind of experiment: Increase of total cholesterol level in cholesterol-fed male rats at 78 mg/kg/day relative to control. The essentials: as §3
Experiment [10] concerns Rattus norvegicus. As to the kind of experiment: Increase of HDL level in cholesterol-fed male rats by FPLC method at 78 mg/kg/day relative to control. The essentials:
as §4

Experiment [11] relates to Rattus norvegicus. The experiment in a line: Increase of Apolipoprotein A-I level in cholesterol-fed male rats at 78 mg/kg/day relative to control. The essentials:
as §5

Experiment [12] has as its system Rattus norvegicus. As to the kind of experiment: Triglyceride level in cholesterol-fed male rats at 78 mg/kg/day relative to control. The essentials:
as §6

The species named for experiment [13] is Rattus norvegicus. As to the kind of experiment: Increase in liver enzyme Alkaline phosphatase. More on the design: concentration or dose not given beside the values.
Experiment [14] deals with Rattus norvegicus. The experiment in a line: Increase of Apolipoprotein A-I level in cholesterol-fed male rats at 73 mg/kg/day relative to control. The essentials:
as §5

For experiment [15], the system named is Rattus norvegicus. The experiment in a line: Increase of HDL level in cholesterol-fed male rats by ultracentrifugation method at 73 mg/kg/day relative to control. The essentials:
as §7

For experiment [16], the system named is Rattus norvegicus. As to the kind of experiment: Increase of total cholesterol level in cholesterol-fed male rats at 73 mg/kg/day relative to control. The essentials:
as §3

The test system of experiment [17] is Rattus norvegicus. As to the kind of experiment: Increase of HDL level in cholesterol-fed male rats by FPLC method at 73 mg/kg/day relative to control. The essentials: as §4
Experiment [18] deals with Rattus norvegicus. As to the kind of experiment: Weight gain in cholesterol-fed male rats at 73 mg/kg/day relative to control. The essentials: as §2
The species named for experiment [19] is Rattus norvegicus. The experiment in a line: Increase in liver enzyme Alanine aminotransferase.
The species entered for experiment [20] is Rattus norvegicus. As to the kind of experiment: Increase in liver enzyme Aspartate aminotransferase. More on the design: concentration or dose not given beside the values.
The subject of experiment [21] is Rattus norvegicus. As to the kind of experiment: Triglyceride level in cholesterol-fed male rats at 73 mg/kg/day relative to control. The essentials: as §6
In experiment [22] the test system is Rattus norvegicus. The experiment in a line: Increase of total cholesterol level in cholesterol-fed male rats at 57 mg/kg/day relative to control. The essentials: as §3
For experiment [23], the system named is Rattus norvegicus. The experiment in a line: Weight gain in cholesterol-fed male rats at 57 mg/kg/day relative to control. The essentials:
as §2

For experiment [24], the system named is Rattus norvegicus. As to the kind of experiment: Increase of HDL level in cholesterol-fed male rats by ultracentrifugation method at 57 mg/kg/day relative to control. The essentials:
as §1

The test system of experiment [25] is Rattus norvegicus. The experiment in a line: Increase of HDL level in cholesterol-fed male rats by FPLC method at 57 mg/kg/day relative to control. The essentials: as §4
The subject of experiment [26] is Rattus norvegicus. The experiment in a line: Increase of Apolipoprotein A-I level in cholesterol-fed male rats at 57 mg/kg/day relative to control. The essentials: as §5
In experiment [27] the test system is Rattus norvegicus. The experiment in a line: Triglyceride level in cholesterol-fed male rats at 57 mg/kg/day relative to control. The essentials:
as §6

Experiment [28] relates to Rattus norvegicus. As to the kind of experiment: Increase of Apolipoprotein A-I level in cholesterol-fed male rats at 81 mg/kg/day relative to control. The essentials: as §5
In experiment [29] the test system is Rattus norvegicus. The experiment in a line: Weight gain in cholesterol-fed male rats at 81 mg/kg/day relative to control. The essentials: as §2
Experiment [30] concerns Rattus norvegicus. The experiment in a line: Increase of HDL level in cholesterol-fed male rats by ultracentrifugation method at 81 mg/kg/day relative to control. The essentials:
as §7

The subject of experiment [31] is Rattus norvegicus. The experiment in a line: Increase of HDL level in cholesterol-fed male rats by FPLC method at 81 mg/kg/day relative to control. The essentials: as §4
The test system of experiment [32] is Rattus norvegicus. The experiment in a line: Increase of total cholesterol level in cholesterol-fed male rats at 81 mg/kg/day relative to control. The essentials: as §3
In experiment [33] the test system is Rattus norvegicus. The experiment in a line: Triglyceride level in cholesterol-fed male rats at 81 mg/kg/day relative to control. The essentials:
as §6

In experiment [34] the test system is Rattus norvegicus. As to the kind of experiment: Increase of Apolipoprotein A-I level in cholesterol-fed male rats at 82 mg/kg/day relative to control. The essentials:
as §5

The test system of experiment [35] is Rattus norvegicus. The experiment in a line: Weight gain in cholesterol-fed male rats at 82 mg/kg/day relative to control. The essentials: as §2
Experiment [36] relates to Rattus norvegicus. The experiment in a line: Increase of HDL level in cholesterol-fed male rats by ultracentrifugation method at 82 mg/kg/day relative to control. The essentials: as §7
For experiment [37], the system named is Rattus norvegicus. As to the kind of experiment: Increase of HDL level in cholesterol-fed male rats by FPLC method at 82 mg/kg/day relative to control. The essentials: as §4
The subject of experiment [38] is Rattus norvegicus. The experiment in a line: Increase of total cholesterol level in cholesterol-fed male rats at 82 mg/kg/day relative to control. The essentials: as §3
Experiment [39] concerns Rattus norvegicus. The experiment in a line: Triglyceride level in cholesterol-fed male rats at 82 mg/kg/day relative to control. The essentials: as §6
In experiment [40] the test system is Rattus norvegicus. As to the kind of experiment: Weight gain in cholesterol-fed male rats at 71 mg/kg/day relative to control. The essentials:
as §2

For experiment [41], the system named is Rattus norvegicus. As to the kind of experiment: Increase of HDL level in cholesterol-fed male rats by ultracentrifugation method at 71 mg/kg/day relative to control. The essentials: as §1
Experiment [42] relates to Rattus norvegicus. The experiment in a line: Increase of total cholesterol level in cholesterol-fed male rats at 71 mg/kg/day relative to control. The essentials:
as §3

Experiment [43] has as its system Rattus norvegicus. The experiment in a line: Increase of HDL level in cholesterol-fed male rats by FPLC method at 71 mg/kg/day relative to control. The essentials: as §4
Experiment [44] relates to Rattus norvegicus. The experiment in a line: Triglyceride level in cholesterol-fed male rats at 71 mg/kg/day relative to control. The essentials:
as §6

Experiment [45] deals with Rattus norvegicus. As to the kind of experiment: Increase of Apolipoprotein A-I level in cholesterol-fed male rats at 88 mg/kg/day relative to control. The essentials: as §5
Experiment [46] deals with Rattus norvegicus. As to the kind of experiment: Increase of HDL level in cholesterol-fed male rats by ultracentrifugation method at 88 mg/kg/day relative to control. The essentials: as §7
Experiment [47] concerns Rattus norvegicus. The experiment in a line: Increase of HDL level in cholesterol-fed male rats by FPLC method at 88 mg/kg/day relative to control. The essentials: as §4
In experiment [48] the test system is Rattus norvegicus. The experiment in a line: Weight gain in cholesterol-fed male rats at 88 mg/kg/day relative to control. The essentials: as §2
The subject of experiment [49] is Rattus norvegicus. As to the kind of experiment: Increase of total cholesterol level in cholesterol-fed male rats at 88 mg/kg/day relative to control. The essentials: as §3
Experiment [50] concerns Rattus norvegicus. The experiment in a line: Triglyceride level in cholesterol-fed male rats at 88 mg/kg/day relative to control. The essentials:
as §6

As for `CCC/N=C(\S)Nc1cc(Cl)ccc1CC`, the Activity is given as 101% in experiment [1]; -33% in [2]; 28% in [3]; 369% in [4]; 43% in [5]; -61% in experiment [6].
As to `CCC/N=C(\S)Nc1cc(Cl)ccc1OC`, the Activity in [7] is given as 99%; in [8], -6%; in experiment [9] it was 49%; in experiment [10], 97%; in [11], 58%; in experiment [12], -43%. Further, the Activity in experiment [13] was found to be 44%.
Consider `CC/N=C(\S)Nc1cc(Cl)ccc1C`, for which the Activity in experiment [14] is on record as 27%; in experiment [15] it was 110%; in [16] it was 32%; in experiment [17], 215%; in experiment [18], -107%; in experiment [19] it was 81%. Further, the Activity in experiment [20] is given as 162%; in [21], -64%.
On to `CCC/N=C(\S)Nc1cc(F)ccc1C`, for which the Activity in experiment [22] is recorded as 54%; in [23], -77%; in experiment [24], 152%; in experiment [25], 312%; in experiment [26], 18%; in experiment [27], -58%.
In the case of `CCC(C)(C)/N=C(\S)Nc1cc(Cl)ccc1C`, the Activity in [28] is given as 64%; in experiment [29] it was 15%; in experiment [30] it was 55%; in [31], 39%; in experiment [32], -10%; in experiment [33] it was -14%.
In the case of `Cc1ccc(Cl)cc1N/C(S)=N/C(C)C(C)(C)C` (configuration not stated), the Activity in experiment [34] is listed as 34%; in [35], -24%; in experiment [36] it was 93%; in [37] it was 109%; in experiment [38], 15%; in experiment [39], -35%.
On to `CCC/N=C(\S)Nc1cc(C)ccc1OC`, for which the Activity in experiment [40] was -16%; in [41], 84%; in experiment [42], 71%; in experiment [43] it was 63%; in [44], -38%.
As for `Cc1ccc(Cl)cc1/N=C(\S)NCC(C)(C)C`, the Activity in experiment [45] was found to be 89%; in experiment [46], 122%; in experiment [47], 196%; in experiment [48] it was 7%; in experiment [19], 111%; in [20], 49%. In addition, the Activity in experiment [49] was 3%; in experiment [50], -66%.
